{
  "source": "ChEMBL document CHEMBL1133169",
  "about": "“A light-inactivated antibiotic” (2000)",
  "format_in_all_cases": "functional",
  "key": {"[1]": {"tested_on": "Staphylococcus aureus", "assay": "Minimum inhibitory activity towards Staphylococcus aureus ATCC 25923", "how_it_was_run": "(§1)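 Broth microdilution in Mueller-Hinton broth, inoculum 5 × 10^5 CFU/mL. MIC taken as the lowest antibiotic concentration preventing growth, judged by absence of turbidity after 24 h at 37 °C.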"}, "[2]": {"assay": "Minimum inhibitory activity towards Bacillus subtilis ATCC 33608", "how_it_was_run": "as §1"}, "[3]": {"tested_on": "Klebsiella pneumoniae", "assay": "Minimum inhibitory activity towards Klebsiella pneumoniae ATCC 10031", "how_it_was_run": "as §1"}, "[4]": {"tested_on": "Enterococcus faecalis", "assay": "Minimum inhibitory activity towards Enterococcus faecalis ATCC 29212", "how_it_was_run": "as §1"}},
  "data": [
    {"smiles": "CC(=O)OCC1=C(C(=O)O)N2C(=O)[C@@H](NC(=O)[C@@H](Cc3ccccc3)NNC(=O)OCc3ccccc3[N+](=O)[O-])C2SC1", "note": "(some centres undefined)", "values": [
      {"measurement": "MIC", "setting": "[1]", "result": 1, "unit": "µg/mL"},
      {"measurement": "MIC", "setting": "[2]", "result": 2, "unit": "µg/mL"},
      {"measurement": "MIC", "setting": "[3]", "result": 32, "unit": "µg/mL"},
      {"measurement": "MIC", "setting": "[4]", "result": "> 32", "unit": "µg/mL"}
    ]}
  ]
}
